Source: the RNAGym collection of RNA variant scans (doi:10.1002/anie.201605470)

B1: Osa-1-4 twister ribozyme (parent)
chain: CCGCCUAACACUGCCAAUGCCGGUCCCAAGCCCGGAUAAAAGUGGAGGGGGCGG

Variants of: B1
Assay: self-cleavage, relative activity (ratio to wild type); higher = more cleavage; co-transcriptional
Method in brief: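 A DNA template was synthesised for a 54-nucleotide twister ribozyme from Oryza sativa, with 97 % wild-type base and 1 % of each other base at each of the 48 positions downstream of the cleavage site. The ribozyme cleaved itself co-transcriptionally during 2 h of in vitro transcription at 37 °C. Reverse transcription with a template-switching oligonucleotide, PCR amplification and deep sequencing followed, and cleavage status came from reads with or without upstream sequence. Relative activity is the fraction cleaved normalised to wild type.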

Point of comparison: CCGCCUAACACUGCCAAUGCCGGUCCUAAGCCCGGAUAAAAGUGGAAGGGGCGG, self-cleavage 0.88. Against it:
- CCGCCUAACACUGCCAAUGCCGGUCCUAAGCCCGGAUAAAAGUGGAGAGGGCGG — lower, 0.04
- CCGCCUAACACUGCCAAUGCCGGUCCUAAGCCCGGAUAAAAGUGGAGCGGGCGG — lower, 0.05
- CCGCCUAACACUGCCAAUGCCGGUCCUAAGCCCGGAUAAAAGUGGAGUGGGCGG — lower, 0.03
- CCGCCUAACACUGCCAAUGCCGGUCCUAAGCCCGGAUAAAAGUGGAGGGUGCGG — lower, 0.12
- CCGCCUAACACUGCCAAUGCCGGUCCUAAGCCCGGAUAAAAGUGGAGGGCGCGG — lower, 0.09
- CCGCCUAACACUGCCAAUGCCGGUCCUAAGCCCGGAUAAAAGUGGAGGGAGCGG — lower, 0.18
- CCGCCUAACACUGCCAAUGCCGGUCCUAAGCCCGGAUAAAAGUGUAGGGGGCGG — lower, 0.04
- CCGCCUAACACUGCCAAUGCCGGUCCUAAGCCCGGAUAAAAGUGAAGGGGGCGG — lower, 0.05
- CCGCCUAACACUGCCAAUGCCGGUCCUAAGCCCGGAUAAAAGUGCAGGGGGCGG — lower, 0.04
- CCGCCUUACACUGCCAAUGCCGGUCCCCAGCCCGGAUAAAAGUGGAGGGGGCGG — lower, 0.07
- CCGCCUCACACUGCCAAUGCCGGUCCCCAGCCCGGAUAAAAGUGGAGGGGGCGG — lower, 0.06
- CCGCCUGACACUGCCAAUGCCGGUCCCCAGCCCGGAUAAAAGUGGAGGGGGCGG — lower, 0.2
- CCGCCUAACACUGCCAAUGCCGGUCCUAAGCCCGGAUAAAACUGGAGGGGGCGG — lower, 0.07
- CCGCCUAACACUGCCAAUGCCGGUCCUAAGCCCGGAUAAAAUUGGAGGGGGCGG — lower, 0.03
- CCGCCUAACACUGCCAAUGCCGGUCCUAAGCCCGGACAAAAGUGGAGGGGGCGG — lower, 0.32
- CCGCCUAACACUGCCAAUGCCGGUCCUAAGCCCGGAGAAAAGUGGAGGGGGCGG — lower, 0.37
- CCGCCUAACACUGCCAAUGCCGGUCCUAAGCCCGGAAAAAAGUGGAGGGGGCGG — lower, 0.16
- CCGCCUACCACUGCCAAUGCCGGUCCCCAGCCCGGAUAAAAGUGGAGGGGGCGG — lower, 0.09
- CCGCCUAACACUGCCAAUGCCGGUCCUAAGCCCGGAUAAAAGUGGAGGUGGCGG — lower, 0.04
- CCGCCUAACACUGCCAAUGCCGGUCCUAAGCCCGGAUAAAAGUGGAGGAGGCGG — lower, 0.05
- CCGCCUAACACUGCCAAUGCCGGUCCUAAGCCCGGAUAAAAGUGGAGGCGGCGG — lower, 0.04
- CCGCCUAACACUGCCAAAGCCGGUCCUAAGCCCGGAUAAAAGUGGAGGGGGCGG — lower, 0.24
- CCGCCUAACACUGCCAAGGCCGGUCCUAAGCCCGGAUAAAAGUGGAGGGGGCGG — lower, 0.37
- CCGCCUAACACUGCCAACGCCGGUCCUAAGCCCGGAUAAAAGUGGAGGGGGCGG — lower, 0.21
- CCGCCUAACACUGCCAAUGCCGGUCCUAAGCCCGGAUAAAAGUGGAUGGGGCGG — lower, 0.11
- CCGCCUAACACUGCCAAUGCCGGUCCUAAGCCCGGAUAAAAGUGGACGGGGCGG — lower, 0.42
- CCGCCUAACACUGCCAAUGCCGGUCCUAAGCCCGGAUAAAAGUUGAGGGGGCGG — lower, 0.12
- CCGCCUAACACUGCCAAUGCCGGUCCUAAGCCCGGAUAAAAGUAGAGGGGGCGG — lower, 0.08
- CCGCCUAACACUGCCAAUGCCGGUCCUAAGCCCGGAUAAAAGUCGAGGGGGCGG — lower, 0.1
- CCGCCUAACACUGCCAAUGCCGGUCCUAAGCCCGGAUAAAAGCGGAGGGGGCGG — lower, 0.1
- CCGCCUAACACUGCCAAUGCCGGUCCUAAGCCCGGAUAAAAGGGGAGGGGGCGG — lower, 0.08
- CCGCCUAACACUGCCAAUGCCGGUCCUAAGCCCGGAUAAAAGAGGAGGGGGCGG — lower, 0.11
- CCGCCUAACACUGCCAAUGCCGGUCCUAAGCCCGGAUAAAAGUGGAGGGGACGG — lower, 0.11
- CCGCCUAACACUGCCAAUGCCGGUCCUAAGCCCGGAUAAAAGUGGAGGGGUCGG — lower, 0.07
- CCGCCUAACACUGCCAAUGCCGGUCCUAAGCCCGGAUAAAAGUGGAGGGGCCGG — lower, 0.04
- CCGCCUAACACUGCCAAUGCCGGCCCUAAGCCCGGAUAAAAGUGGAGGGGGCGG — lower, 0.06
- CCGCCUAACACUGCCAAUGCCGGACCUAAGCCCGGAUAAAAGUGGAGGGGGCGG — lower, 0.04
- CCGCCUAACACUGCCAAUGCCGGGCCUAAGCCCGGAUAAAAGUGGAGGGGGCGG — lower, 0.01
- CCGCCUAACACAGCCAAUGCCGGUCCUAAGCCCGGAUAAAAGUGGAGGGGGCGG — lower, 0.1
- CCGCCUAACACGGCCAAUGCCGGUCCUAAGCCCGGAUAAAAGUGGAGGGGGCGG — lower, 0.07
- CCGCCUAACACCGCCAAUGCCGGUCCUAAGCCCGGAUAAAAGUGGAGGGGGCGG — lower, 0.07
- CCGCCUAACACUGCCAAUGCCGGUCCUAAGCCCGGAUAAAAGUGGAGGGGGCGU — lower, 0.31
- CCGCCUAACACUGCCAAUGCCGGUCCUAAGCCCGGAUAAAAGUGGAGGGGGCGC — lower, 0.12
- CCGCCUAACACUGCCAAUGCCGGUCCUAAGCCCGGAUAAAAGUGGAGGGGGCGA — lower, 0.14
- CCGCCUAACACUGCCAAUGCCGGUCCUAAGCCCGGAUAAAAGUGGAGGGGGCAG — lower, 0.12
- CCGCCUAACACUGCCAAUGCCGGUCCUAAGCCCGGAUAAAAGUGGAGGGGGCCG — lower, 0.05
- CCGCCUAACACUGCCAAUGCCGGUCCUAAGCCCGGAUAAAAGUGGAGGGGGCUG — lower, 0.08
- CCGCCUAACACUGCCAAUGCCGGUCCCCAGCCCGGAUAAAAGUGGAGGGGGCGG — higher, 1
